# Screening data as filed in PubChem BioAssay.
# DNMT1 block: blocks human DNA methyltransferase DNMT1 | 360,000 tested, 0.83% active | DNMT1 molecular beacon, Hinp1I cleavage, fluorescence | inhibition (reported as % activation of signal), % at 10 µM | P26358 | AID 588458; in the data active = inhibition above about 50%
# Scp1 inh: blocks human Scp-1 phosphatase activity; Recombinant Scp1, phosphopeptide, malachite green phosphate absorbance; inhibition, % at 20 µM; 340,000 tested, 0.88% active; Q9GZU7;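 active = inhibition above about 50% at 20 µM, limit read from the data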;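 note: plate controls were DMSO wells with enzyme for no effect and wells lacking enzyme for full effect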
# Target sequence (Q9GZU7 76-261 limits assumed): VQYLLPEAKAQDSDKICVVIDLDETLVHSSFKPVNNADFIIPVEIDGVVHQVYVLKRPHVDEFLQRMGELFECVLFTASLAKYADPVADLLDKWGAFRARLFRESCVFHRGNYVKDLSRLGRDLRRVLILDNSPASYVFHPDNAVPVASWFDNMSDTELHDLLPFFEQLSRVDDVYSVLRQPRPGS
#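 Test system – truncated SCP-1 phosphatase (76-261aa) · Reagent – Phosphorylated 17-residue peptide substrate · Incubation – 45 min room-temperature reaction, 5 min colour, 30 min stabiliser · Detection – colorimetric phosphate reagent with accelerator and stabiliser, absorbance at 630 nm · Measure – % inhibition at 20 µM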
# STEP block: inhibitors of human striatal-enriched phosphatase STEP | recombinant STEP, OMFP fluorogenic substrate, fluorescence | 360,000 tested, 0.25% active | P54829 | inhibition, % at 20 µM;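 active = inhibition at 20 µM, scaled per plate between control wells, above about 37%, limit read from the data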;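 note: 0% = DMSO with enzyme and substrate and 100% = substrate only without enzyme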
#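 material = STEP tyrosine phosphatase | reagent = fluorogenic phosphatase substrate OMFP at 25 µM final | doses = single compound dose of 20 µM, 1% DMSO final | schedule = 20 min reaction, room temperature, in the dark | measured by = fluorescence, 480/540 nm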
# NadD block: inhibitors of Staphylococcus aureus NadD | 360,000 tested, 0.78% active | inhibition, % at 20 µM | AID 602399 | purified NadD enzyme, colorimetric absorbance read-out; in the data active = inhibition above about 26%
# LMPTP inh: LMPTP (human) inhibition; P24666; recombinant LMPTP-A, OMFP fluorogenic substrate, fluorescence intensity; inhibition, % at 20 µM; 360,000 tested, 0.22% active;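 active = compounds that cut the enzyme signal by at least half of the control window in the single-dose screen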;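 note: plate controls were DMSO wells with enzyme plus substrate for no effect and substrate without enzyme for full effect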
# Target sequence (P24666 whole entry, looked up): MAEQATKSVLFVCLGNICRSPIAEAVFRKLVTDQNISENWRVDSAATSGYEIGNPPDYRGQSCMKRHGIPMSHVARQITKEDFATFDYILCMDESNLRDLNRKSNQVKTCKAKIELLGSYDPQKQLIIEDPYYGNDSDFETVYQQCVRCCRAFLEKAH
#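 Assay system: LMPTP-A enzyme. Input: 0.625 nM LMPTP-A final. Probe or stimulus: 400 µM OMFP. Compound dosing: single 20 µM dose. Schedule: 50 min dark incubation at room temperature. Detection: fluorescence intensity of OMFP turnover product. Read-out: percent inhibition versus substrate-only and uninhibited controls. Benchmarks: no-enzyme low control, uninhibited high control.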
# SUMO1 PPI mod: modulators of human SUMO1-mediated protein-protein interactions; SUMO1 binding to a labelled peptide, TR-FRET, 1 h; 360,000 tested, 0.33% active; inhibition, % at 20 µM; in the data active = inhibition above about 37%
# Target sequence (P63165 whole entry, looked up): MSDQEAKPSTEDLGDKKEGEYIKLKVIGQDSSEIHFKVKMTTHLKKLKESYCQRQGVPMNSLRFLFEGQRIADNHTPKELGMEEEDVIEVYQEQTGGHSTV
# Active calls of the source: *; i = inactive; . = no result shown; + = active, no number. Shown are actives, neighbours in structure and some others; about 2.3% of the full set was active somewhere.
SMILES,DNMT1 block,Scp1 inh,STEP block,NadD block,LMPTP inh,SUMO1 PPI mod
CC(C)OC(=O)COc1cc(O)c2c(=O)cc(-c3ccccc3)oc2c1,18,6,6,-5,27,17
O=C(c1cc2c(s1)CCCC2)N1CCN(Cc2ccc3c(c2)OCO3)CC1,-1,-5,1,0,-3,-1
CCC(=O)Nc1c(-c2ccc(Cl)cc2)c(=O)c2ccccc2n1C,6,3,-2,-1,-1,1
Nc1cccc2c(O)cc(S(=O)(=O)O)cc12,114*,93*,92*,11,78*,76*
CC(NC(=O)C(C(=O)c1cccc([N+](=O)[O-])c1)n1cc(Cl)ccc1=O)c1ccccc1 (centres undefined),0,-3,0,-3,-2,-1
Cn1c(=S)n(CCC(=O)O)c2ccccc21,-1,-9,-2,0,0,-4
Cc1cc(/C=C(/C#N)c2nc3ccccc3[nH]2)c(C)n1-c1cccc([N+](=O)[O-])c1,-11,10,5,41*,6,-7
C[C@H](CO)N1C[C@H](C)[C@@H](CN(C)C(=O)Nc2ccccc2)Oc2ccc(NC(=O)CCN3CCOCC3)cc2C1=O,-1,21,-3,4,-2,3
O=C(N/N=C/c1ccc(Br)s1)c1ccccc1[N+](=O)[O-],-6,-7,-1,-4,1,-26
Cc1cc(C)cc(OC(=O)C23CCC(C)(C(=O)O2)C3(C)C)c1 (centres undefined),0,6,0,0,-1,1
Cc1ccccc1NC(=O)CCNS(=O)(=O)c1cccc2nsnc12,-1,4,0,-6,-1,-29
Cc1ccsc1-c1nc(C(N)=O)c2[nH]c(=O)n(-c3ccc(Cl)cc3)c2n1,55*,7,1,20,11,16
CC(NC(=O)CSc1nc2sc3c(c2c(=O)n1-c1ccccc1)CCCC3)c1ccccc1 (centres undefined),33,-2,9,33*,5,-5
CCCCn1c(NC(=O)c2ccc(Br)o2)c(S(=O)(=O)c2ccccc2)c2nc3ccccc3nc21,33,-13,-2,6,2,47*
CN(C(=S)NC(=O)c1ccc(Cl)cc1)C1CCCCC1,-4,70*,20,2,72*,5
CCN(CC)c1ccc(C(=C2C=CC(=[N+](CC)CC)C=C2)c2ccc(N(CC)CC)cc2)cc1,14,-2,25,6,81*,-58
Fc1ccc(Nc2nnc(-c3ccncc3)s2)cc1Cl,0,.,-1,2,9,43*
Cc1c(C(=O)OCc2ccccc2)[nH]c2c1C(=O)CC(c1ccco1)C2 (centres undefined),68*,71*,3,16,79*,8
Oc1ccc(C=NNC(=S)Nc2ccc(F)cc2)c(O)c1,-5,-10,-5,1,1,53*
Cc1cccc(C)c1NC(=O)CN1C(=O)S/C(=C\c2cccn2C)C1=O,18,2,2,5,0,-2
Cc1cc(C)c(-c2cc(NC(=O)COC(=O)c3ccc(NC(=O)CC#N)cc3)n(-c3ccccc3)n2)cc1C,-3,2,0,54*,3,0
COc1ccc(Nc2nc(N)nc(CSC(=S)N3CCN(C)CC3)n2)cc1,1,-6,1,-3,-1,50*
COc1cc(/C=C2/C(=O)N(c3ccc(C)c(C)c3)N=C2C)cc([N+](=O)[O-])c1O,1,1,3,-4,0,14
Cc1ccc(-n2nc(C)c(/C=N/n3c(C)n[nH]c3=S)c2Cl)cc1,1,-10,1,-5,0,38*
Cn1nc(C(=O)OCC(=O)c2ccc(Br)cc2)c2ccccc2c1=O,4,-10,1,1,0,-5
SMILES,DNMT1 block,Scp1 inh,STEP block,NadD block,LMPTP inh,SUMO1 PPI mod
C[C@H](NC(=O)c1ccc2ccccc2c1)C(=O)N1CCC2(CC1)NCCc1[nH]cnc12,-1,-9,2,-4,-1,-9
Nc1ccc(N)c(C(=O)O)c1,117*,96*,96*,33*,81*,105*
COc1cc(Br)cc(/C=N/NC(=O)Cc2ccc(C(F)(F)F)cc2[N+](=O)[O-])c1O,38,0,0,39*,0,0
COc1ccc(S(=O)(=O)N2CCC3CC2c2cc(-c4ccc5c(c4)OCO5)ccc23)cc1 (centres undefined),14,.,-1,-7,2,1
NNC(=O)c1[nH]c2ccc([N+](=O)[O-])cc2c1-c1ccccc1,-10,-2,3,4,0,-33
CCC1(c2ccc(F)cc2)NC(=O)N(CC(=O)NC2CCCCCC2)C1=O (centres undefined),-6,-5,2,-4,0,5
COc1cccc(NC(=O)COC(=O)c2ccccc2C(=O)N2CCN(c3ccccc3)CC2)c1,-6,-9,1,-8,1,1
Cc1ccc(CNc2nc3c([nH]2)c(=O)n(C)c(=O)n3C)cc1,0,0,-8,4,-1,50*
CC(=O)c1ccc(OCc2cn(CC(=O)c3ccc(O)cc3)nn2)cc1,37,-8,2,0,0,6
CC1(C)C2CC[C@]3(C)[C@H](C(=O)C=C4[C@@H]5C[C@@](C)(C(=O)O)CC[C@]5(C)CC[C@]43C)[C@@]2(C)CC[C@@H]1O[C@H]1O[C@H](C(=O)O)[C@@H](O)[C@H](O)[C@H]1O[C@@H]1O[C@H](C(=O)O)[C@@H](O)[C@H](O)[C@H]1O (some centres undefined),1,.,-2,12,-2,41*
COc1cc(/C=C2\C(=O)N(c3ccc(S(N)(=O)=O)cc3)N=C2C)ccc1OC(=O)c1ccco1,16,25,27,16,35,45*
CCNc1c2c3c(cccc3n(C)c1=O)C(=O)c1ccccc1-2,.,-9,.,.,.,.
COc1ccc(OC)c(-c2csc(NC(=O)Cn3[nH]c(=O)c4ccccc4c3=O)n2)c1,-6,-1,4,-5,0,64*
CCN(CC)c1ccc(/C=C(/C#N)c2nc3ccc(C)cc3[nH]2)c(OC(C)C)c1,53*,3,-48,15,16,-80
CCOC(=O)[C@]12CCCC=C1N(Cc1cccc3ccccc13)C(=O)[C@H](CC(=O)N1CCN(C(=O)C3CC3)CC1)C2,.,.,.,-4,0,4
CCCCCCCCN1C(=O)[C@H](CC(=O)NCCC(C)C)C[C@@]2(C(=O)OCC)CCC=C12,.,.,.,.,1,7
Cc1ccccc1CSCC(=O)NCCSc1ccccn1,-1,-9,2,-6,-1,49*
C/C(=N\S(=O)(=O)c1ccc(C)cc1)N(C)C,9,-4,-2,-6,0,45*
